From PubChem BioAssay
TAAR1 antag: antagonists of human TAAR1; actives 1.5% (n = 360,000); AID 624466; Q96RJ0; CHO RD-HGA16 TAAR1, Fluo-8 calcium fluorescence, antagonist; inhibition, % at 3 µM;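 active = inhibition above a per-plate cutoff, the mean inhibition of test compounds on that plate plus 3 SD, cut at about 49% in these data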
Target sequence (Q96RJ0 whole entry, looked up): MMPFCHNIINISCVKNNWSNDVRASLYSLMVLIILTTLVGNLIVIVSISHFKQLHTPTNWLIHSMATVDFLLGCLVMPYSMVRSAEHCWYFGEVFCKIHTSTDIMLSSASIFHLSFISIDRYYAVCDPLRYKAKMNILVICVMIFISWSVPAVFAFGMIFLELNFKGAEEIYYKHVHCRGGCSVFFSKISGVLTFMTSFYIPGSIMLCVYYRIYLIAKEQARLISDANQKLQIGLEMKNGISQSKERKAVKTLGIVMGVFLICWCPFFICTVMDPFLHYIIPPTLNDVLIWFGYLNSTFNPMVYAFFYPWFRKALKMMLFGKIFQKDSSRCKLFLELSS
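Assay system: RD-HGA16 CHO cells with stable hTAAR1 and Gα16 / Reagent: EC80 β-phenethylamine stimulus / Doses: 3 µM, single point / Timing: dye loading 75 min at 37 °C, then 30 min room temperature / Measured by: Fluo-8 intracellular calcium dye fluorescence, real-time kinetic reads / Controls: vehicle wells and EC80 agonist wells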
GPR7 antag: blocks human GPR7 receptor signaling; AID 1861; P48145; inhibition, % at 4.4 µM; GPR7-expressing cells, fluorescence antagonist assay; actives 1.1% (n = 290,000); in the data active = inhibition above about 16%, passing the limit was not always enough;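 note: cells stimulated with the agonist NPW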
Target sequence (P48145 whole entry, looked up): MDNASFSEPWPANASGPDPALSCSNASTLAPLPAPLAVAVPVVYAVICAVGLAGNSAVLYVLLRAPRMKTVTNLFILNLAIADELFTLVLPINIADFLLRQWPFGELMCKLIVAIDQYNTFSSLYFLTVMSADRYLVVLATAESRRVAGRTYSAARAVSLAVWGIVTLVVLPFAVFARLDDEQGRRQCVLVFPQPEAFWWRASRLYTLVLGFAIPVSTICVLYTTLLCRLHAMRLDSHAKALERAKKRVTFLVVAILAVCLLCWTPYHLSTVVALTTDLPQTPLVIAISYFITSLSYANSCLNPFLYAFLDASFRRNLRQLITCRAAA
CHO parental Ca: signal in parental CHO cells, OX1R antagonist counter-screen; inhibition, % at 5.6 µM; actives 0.63% (n = 330,000); parental CHO-K1, ATP-induced calcium, Fluo-8 fluorescence;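 active = inhibition above that plate's mean sample inhibition plus 3 SD, cut at about 26% in these data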
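Assay system – parental CHO cells · Reagent – ATP stimulus · Detection – intracellular calcium via Fluo-8 no-wash fluorescent dye · Evaluation – percent inhibition of ATP-evoked calcium rise, normalized to controls · Controls – ATP wells versus no-ATP DMSO wells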
OX1R antag-1: human HCRTR1 antagonism; O43613; CHO/OX1R cells, Fluo-8 calcium fluorescence, orexin A; inhibition, % at 5 µM; actives 0.43% (n = 330,000);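 active = inhibition above its plate's threshold, mean inhibition of all tested compounds on the plate plus 3 SD, cut at about 37% in these data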
OX1R antag-2: blocks the human orexin 1 receptor; inhibition, % at 6.6 µM; AID 485270; O43613; actives 1.8% (n = 330,000); OX1R-expressing cells, FRET antagonist read-out; in the data active = inhibition mostly above about 38%, no sharp cut-off; inactive = mostly below about 40%
TAAR1 agonist: agonists of human TAAR1. activation, % at 3 µM. CHO RD-HGA16 TAAR1, Fluo-8 calcium fluorescence; vehicle wells 0%, saturating PEA agonist 100%. actives 0.99% (n = 360,000). Q96RJ0;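 active = activation above the mean activation of all test compounds in the run plus 3 SD, cut at about 38% in these data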
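Signal – calcium-sensitive Fluo-8 signal, excitation 470-495, emission 515-575 nm · System – RD-HGA16 (CHO) cells co-expressing Gα16 and hTAAR1 · Incubation – 17-24 h seeding, 75 min 37 °C dye, 30 min RT · Compound dosing – 3 µM single concentration · Repeats – no replicates (n 1)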
A number is an active result; . = inactive; / = no result given. Most compounds without a hit are left out; they make up all but 4.5% or so of the library.

SMILES	TAAR1 antag	GPR7 antag	CHO parental Ca	OX1R antag-1	OX1R antag-2	TAAR1 agonist
Cn1cc(CCOCc2ccccn2)c2ccccc21	.	/	/	/	/	.
CCOC(=O)C1=CCN(S(=O)(=O)c2ccc(F)cc2)C1c1ccccc1 (centres undefined)	.	/	/	/	/	.
COc1ccccc1NC(=O)c1nn(-c2ccccc2)ccc1=O	.	.	.	.	71	.
O=C1C/C(=C/NCc2ccccc2)C(=O)N1	.	.	.	.	.	.
O=C(c1cc(-c2ccncc2)nc2ccc(Br)cc12)N1CCN(Cc2ccc3c(c2)OCO3)CC1	62	.	.	.	.	.
O=C(CCSc1nnc(-c2ccco2)o1)Nc1ccc(Cl)cc1	.	.	.	.	.	40.8
COc1cc2ccc(C(=O)O)cc2cc1OC	.	/	/	/	/	.
O=C(/C=C(\Nc1ccc(Cl)c(Cl)c1)c1ccccc1)c1ccccc1	.	/	/	/	/	.
CCc1nnc(NC(=O)CCC(=O)NCc2ccc(C)cc2)s1	.	.	.	.	.	.
Cc1sc2nc(COC(=O)CNC(=O)c3ccc(C(C)(C)C)cc3)[nH]c(=O)c2c1C	.	.	.	.	.	.
Cc1cc(NC(=O)CSc2nnc(NCc3ccco3)s2)no1	.	/	.	.	.	.
Cc1cccc2sc(N(CCCN(C)C)C(=O)c3ccc(S(=O)(=O)N4CCc5ccccc5C4)cc3)nc12	.	.	.	.	.	39.0
CC(NC(=O)C1CCN(C(=O)Nc2ccccc2)CC1)c1ccc(Cl)cc1 (centres undefined)	.	/	.	.	.	.
OC1(c2ccc(Cl)cc2)CCN(Cc2cn[nH]c2-c2ccc(F)cc2)CC1	.	.	.	.	.	41
c1ccc2[nH]c(CCCCc3nc4ccccc4[nH]3)nc2c1	.	.	.	.	.	38
CCCNC(=O)c1ccc(N2CCC3(CC2)CC(c2cccc(Br)c2)=NO3)c([N+](=O)[O-])c1	51	.	.	.	.	.
Cn1nc(C(F)(F)F)c(-c2ccc(Br)cc2)c1NC(=O)Nc1ccc(F)cc1F	.	.	.	46	.	.
Fc1ccc(NCc2nnc(SCc3nnc(-c4ccccc4)o3)n2Cc2ccccc2)cc1	.	.	51	73	.	.
CCOc1cc(C(=S)N2CCCC2)ccc1OCC(=O)Nc1c(C)cc(C)cc1C	.	.	.	.	66.3	.
COc1ccc(NC(=O)c2sc3nc(C)nc(N4CCN(c5ccccn5)CC4)c3c2C)cc1Cl	.	.	.	.	.	.
COc1cc(-c2cc(C(=O)N(C)Cc3ccccc3)c3ccccc3n2)cc(OC)c1OC	.	.	.	.	.	.
COC(=O)N1Cc2ccnnc2CC1c1ccccc1-c1ccc(OC)cc1 (centres undefined)	.	/	/	/	/	.
COc1ccc(CCNC(=O)CSc2ccc(-c3cccs3)nn2)cc1	.	.	.	.	41	.
Cc1cc(-c2ccc(C)c(S(=O)(=O)NCc3cccc(Br)c3)c2)on1	.	.	.	.	37.9	.
CN(C)C(/C=C/Nc1ccc([N+](=O)[O-])cc1)=C(C#N)C#N	.	.	.	.	58	.
SMILES	TAAR1 antag	GPR7 antag	CHO parental Ca	OX1R antag-1	OX1R antag-2	TAAR1 agonist
CCCCC[n+]1ccn(C2=C([O-])c3ccccc3C(=O)/C2=N\S(=O)(=O)c2ccc(Br)cc2)c1	.	.	.	.	.	.
O=C(Nc1ccccc1C(=O)NCC1CCCO1)c1ccc(Cl)cc1 (centres undefined)	.	.	.	.	.	.
O=C(Nc1c[nH]c(=O)[nH]c1=O)c1cc([N+](=O)[O-])cc([N+](=O)[O-])c1	.	.	.	.	69	.
Cc1cccn2c(=O)c3cc(C(=O)NCc4cccnc4)c(=N)n(CC4CCCO4)c3nc12 (centres undefined)	.	.	.	.	69.6	.
Cc1cc(OC(C)C(=O)N2C[C@H]3C[C@@H](C2)c2cccc(=O)n2C3)c2c(C)c(C)c(=O)oc2c1 (some centres undefined)	.	.	.	.	.	.
O=C(NNc1ccnc2cc(Cl)ccc12)C1CCCCC1	.	.	34.6	.	.	.
COc1ccc(-c2csc(NC(=O)c3ccccc3C(=O)O)n2)cc1	.	.	.	.	.	.
COc1ccccc1NS(=O)(=O)c1cccc(NC(=O)Nc2cccc(Cl)c2)c1	78.9	.	30.5	.	.	.
Clc1ccc(Nc2ccc(NCc3ccccc3)nn2)cc1	.	19	.	.	.	.
Cc1c(C(=O)N2CCCCC2)nn(-c2ccc(Cl)cc2)c(=O)c1C#N	.	.	.	.	61	.
O=C(CNC(=O)c1cccc(F)c1)N/N=C/c1ccc([N+](=O)[O-])s1	.	.	.	.	49.5	.
CCn1c(=O)c(C(=O)NNC(=O)c2ccccc2)c(O)c2ccccc21	.	.	.	.	.	38.0
Cc1nccn1-c1ccc(C(F)(F)F)cc1NC=O	.	.	.	.	.	.
COc1ccc(S(=O)(=O)N2CCCCC2)cc1NC(=O)c1ccc2c(c1)OCO2	.	.	.	.	.	.
O=S(=O)(c1ccccc1)N1CCN(c2nnc(-c3ccccc3)c3ccccc23)CC1	.	.	.	.	.	.
COc1ccc(/C(C)=N/N2C(C)CCCC2C)c(OC)c1 (centres undefined)	.	.	.	.	.	.
OCC[C@@H]1C[C@H](O)[C@@H](O)[C@@]2(OCCc3cc(Cl)ccc32)O1	.	/	/	/	/	.
NC(=O)CCn1nc(-c2ccc(Cl)cc2)c2ccccc2c1=O	.	.	.	.	.	.
Cc1ccc(NS(=O)(=O)c2ccc(C(=O)N3CCCN(C)CC3)cc2)cc1	.	.	.	.	.	.
CCOC(=O)c1ccc(NC(=O)CCc2nc(-c3ccc(Cl)cc3)no2)cc1	.	.	46.5	45.1	.	.
Fc1cccc(C[n+]2csc3ccccc32)c1	.	.	.	.	.	.
O=C(C1CCC(CNS(=O)(=O)c2cccc3nsnc23)CC1)N1CC=C(c2ccccc2)CC1 (centres undefined)	.	.	.	.	.	.
O=S(=O)(c1ccccc1Br)N(CC(O)COCc1ccccc1)C1CC1 (centres undefined)	.	/	.	.	.	.
CCOc1ccccc1OCC(=O)Nc1ccc(N2CCCCC2)cc1	.	16.6	.	.	.	.
Cc1cc(C)n2nc(CNS(=O)(=O)c3ccc([N+](=O)[O-])cc3)nc2n1	.	.	.	.	51	.
O=[N+]([O-])c1ccc(N2CCN(Cc3ccc(Br)o3)CC2)cc1	.	.	/	/	/	.
COCCOC(=O)c1c(C)n(C)c2ccc(OC(=O)c3c(OC)cccc3OC)cc12	49	.	.	.	.	.
COc1ccc(NC(=O)CCNS(=O)(=O)c2cccc3nsnc23)c(OC)c1	.	.	.	.	73.4	.
